High-throughput results from PubChem BioAssay.
The list is not random: actives were taken first. Their share in the collection is about 3.4%.
SIRT5 block: inhibitors of human sirtuin-5 desuccinylase; Q9NXA8; Purified SirT5, succinyl-peptide AMC, trypsin-coupled fluorescence; inhibition, % at 15 µM; 330,000 compounds, 1.1% hits; AID 652115; in the data active = inhibition above about 15%; inconclusive = no clear call, values can overlap the other calls
rRNA inh HTS: selective bacterial rRNA inhibition in E. coli; E. coli WT GFP vs humanized-ribosome RFP mutants, fluorescence, 24 h; hits give low values; DMSO median 0, no signal -100; GFP signal change (wild-type ribosome), % (concentration not given with the values); 350,000 compounds, 1.6% hits;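 active = significant combined selectivity score with lowered wild-type GFP, culture density cut under 30%, mutant RFP and density less affected; inactive = any of these conditions unmet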
S100A4 inh HTS: S100A4-myosin IIA interaction inhibition; P26447; 360,000 compounds, 0.14% hits; inhibition, % at 10.7 µM; S100A4/TAMRA-MyoIIA peptide fluorescence polarization; AID 652163;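 active = mean inhibition of at least 70% across replicates, with every replicate also reaching that level; inconclusive = mean inhibition reaches 70% but some replicates fall short; inactive = mean inhibition below 70%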
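incubation = readout 5 min after mixing, signal stable up to 60 min | system = S100A4 monomer protein | buffer or medium = HEPES pH 7.2 with CaCl2, KCl, NaCl, DTT, Triton | benchmarks = neutral control DMSO, positive control TFP | also added = fluorescent myosin IIA peptide, 5 nM | compound dosing = one concentration per compound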
E-sel inducer: E-selectin induction on HUVECs; P16581; HUVEC E-selectin immunofluorescence imaging; normalized: neutral wells 0, TNF-alpha wells 100; activation, % at 7.58 µM; 260,000 compounds, 0.37% hits;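 active = mean E-selectin-positive cell signal at least 10% of the positive control, reached in at least 60% of replicates, without over 20% cell loss; inconclusive = no rule given, readout overlaps actives, possibly toxicity-flagged; inactive = the rest, including those meeting only one limit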
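Read-out basis: % PE-positive cells; Test system: HUVEC primary endothelial cells; Technique: immunofluorescence imaging; Dosing: single-point compound dose.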
MLL AF4-AF9 inh: MLL-AF4/AF9 protein interaction inhibition | AlphaScreen, biotin-AF4 peptide binding to FLAG-AF9 | inhibition, % at 10 µM | 350,000 compounds, 0.47% hits | AID 651704;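 active = every replicate reaching a set inhibition limit, whatever the replicate mean, cut at about 25% in these data; inconclusive = mean inhibition reaches that limit but some replicates miss it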
ERAP1 HTS inh: ERAP1 (human) enzyme inhibition; recombinant ERAP1, Leu-AMC fluorescence, 60 min; inhibition, % at 10.7 µM; 340,000 compounds, 0.15% hits; Q9NZ08; AID 652197;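 active = mean replicate inhibition of at least 30%, or all replicates individually reaching that 30% level; inactive = mean below 30% and not every replicate reaching it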
Target sequence (Q9NZ08 whole entry, looked up): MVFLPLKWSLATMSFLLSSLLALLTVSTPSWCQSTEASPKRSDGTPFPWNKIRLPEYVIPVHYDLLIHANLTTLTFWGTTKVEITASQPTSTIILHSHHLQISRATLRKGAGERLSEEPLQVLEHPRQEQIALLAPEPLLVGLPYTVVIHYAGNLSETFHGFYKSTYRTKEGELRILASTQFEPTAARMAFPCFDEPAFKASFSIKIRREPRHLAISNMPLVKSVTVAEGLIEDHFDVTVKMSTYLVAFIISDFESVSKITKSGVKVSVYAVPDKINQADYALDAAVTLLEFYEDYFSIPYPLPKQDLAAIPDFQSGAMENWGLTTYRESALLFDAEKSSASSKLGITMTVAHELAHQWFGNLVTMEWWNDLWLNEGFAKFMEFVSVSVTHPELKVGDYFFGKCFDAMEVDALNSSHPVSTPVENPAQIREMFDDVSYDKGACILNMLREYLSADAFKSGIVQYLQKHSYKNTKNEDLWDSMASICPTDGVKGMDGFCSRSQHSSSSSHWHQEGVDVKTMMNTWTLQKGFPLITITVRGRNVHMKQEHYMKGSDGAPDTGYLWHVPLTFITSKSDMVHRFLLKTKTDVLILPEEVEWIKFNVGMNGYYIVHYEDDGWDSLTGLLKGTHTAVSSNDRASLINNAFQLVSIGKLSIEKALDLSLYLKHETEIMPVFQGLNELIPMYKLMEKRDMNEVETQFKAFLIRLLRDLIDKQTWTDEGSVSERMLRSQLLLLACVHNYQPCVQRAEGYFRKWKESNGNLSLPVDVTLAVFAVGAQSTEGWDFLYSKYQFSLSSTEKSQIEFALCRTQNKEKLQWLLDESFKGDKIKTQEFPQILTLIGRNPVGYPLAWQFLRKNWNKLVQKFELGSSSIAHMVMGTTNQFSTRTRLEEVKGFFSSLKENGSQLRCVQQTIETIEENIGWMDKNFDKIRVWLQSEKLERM
Each line names hits and unclear results; the compound was inactive in the other large screens.

O=C(NC(=S)N1CCOCC1)c1cn(-c2ccccc2)nc1-c1ccccc1	rRNA inh HTS -19 (no result: E-sel inducer)
CN(C)Cc1c(O)ccc2c(=O)c(-c3ccccc3Cl)c(C(F)(F)F)oc12	none (no result: E-sel inducer)
CCN1C(=O)CSC1=NC12CC3CC(CC(C3)C1)C2	none (no result: E-sel inducer)
Cc1ccc([C@H]2C(C(=O)O)=CC[C@@H](c3cccs3)N2S(=O)(=O)c2ccc(C)cc2)cc1	none
CCC/C(=C1/c2ccccc2C(=O)N1c1ccccc1)c1c(C)noc1C	rRNA inh HTS -25 (no result: SIRT5 block)
CO[C@H]1CN(C)C(=O)c2ccc(NC(C)=O)cc2OC[C@@H](C)N(C(=O)CN2CCOCC2)C[C@H]1C	none (no result: SIRT5 block, S100A4 inh HTS, MLL AF4-AF9 inh, ERAP1 HTS inh)
COc1ccc(S(=O)(=O)Nc2cccc3c2O[C@@H](CN(C)S(=O)(=O)c2c(C)noc2C)[C@H](C)CN([C@H](C)CO)C3=O)cc1	SIRT5 block 102.0
C[C@H]1CN([C@@H](C)CO)C(=O)c2cc(NS(C)(=O)=O)ccc2O[C@@H]1CN(C)C(=O)Nc1ccccc1	none
NC(=O)c1ncc(C(F)(F)F)cc1Cl	none (no result: E-sel inducer)
Cc1ccc(S(=O)(=O)Nc2ccc3c(c2)C(=O)N([C@@H](C)CO)C[C@H](C)[C@@H](CN(C)S(=O)(=O)c2ccc(Cl)cc2)OCCCC[C@@H](C)O3)cc1	none (no result: SIRT5 block, S100A4 inh HTS, MLL AF4-AF9 inh, ERAP1 HTS inh)
Cc1ccc(S(=O)(=O)NC(=O)C2(C)CCN2C(=O)Cc2ccc(-c3ccccc3)cc2)cc1 (centres undefined)	rRNA inh HTS -34
CCCCOc1ccc(C(=O)Nc2ccc(S(=O)(=O)Nc3onc(C)c3C)cc2)cc1	rRNA inh HTS -24
OC[C@H]1[C@H](c2ccc(-c3ccccc3)cc2)[C@@H]2CN(CCC(F)(F)F)CCCCN12	SIRT5 block 27
CC(C)CCC(CCNCc1ccccn1)c1ccc2c(c1)OCO2 (centres undefined)	none (no result: E-sel inducer)
CCC(=O)N(C)C[C@H]1Oc2ncc(C#Cc3ccncc3)cc2C(=O)N([C@H](C)CO)C[C@H]1C	ERAP1 HTS inh 76
C[C@H](CO)N1C[C@H](C)[C@H](CN(C)C(=O)NC2CCCCC2)Oc2ccc(NS(=O)(=O)c3ccccc3)cc2C1=O	E-sel inducer 63
Cc1ccccc1N1C(=O)C2ON(c3ccccc3)C(c3ccco3)C2C1=O (centres undefined)	SIRT5 block 23
C[C@@H]1CN([C@H](C)CO)C(=O)Cc2cc(NC(=O)Cc3ccccc3)ccc2O[C@@H]1CN(C)Cc1ccc(C(F)(F)F)cc1	SIRT5 block 16
CCOc1ccc(NCc2cccn2-c2nnc(N3CCC(C(=O)NCCCN4CCCCC4)CC3)s2)cc1	MLL AF4-AF9 inh 33.1 (no result: E-sel inducer)
O=C(CCc1nc2ccccc2s1)OCC(=O)c1ccccc1	rRNA inh HTS -20
c1ccc2c(c1)ncn2Cc1nnc2sc(-c3ccc4c(c3)OCO4)nn12	none (no result: SIRT5 block, rRNA inh HTS, S100A4 inh HTS, MLL AF4-AF9 inh, ERAP1 HTS inh)
CN(C)C(=O)[C@H]1[C@H](CO)[C@H]2Cn3c(cccc3=O)[C@H]2N1C(=O)NC1CCCC1	none
O=C1c2ccccc2C(=O)c2c1cccc2N(CCO)CCO	MLL AF4-AF9 inh 28 (no result: E-sel inducer)
O=C(Nc1ccccc1Cl)c1ccc2ccccc2c1	none (no result: E-sel inducer)
C[C@@H]1CN([C@@H](C)CO)C(=O)c2cc(NC(=O)NC3CCCCC3)ccc2O[C@@H]1CN(C)S(=O)(=O)c1ccc(Cl)cc1	E-sel inducer 27.4
COc1ccc(-c2ccc3n(c2=O)C[C@H]2[C@H](CO)[C@@H](C(=O)N4CCOCC4)[C@@H]3N2C)cc1	none
CCOc1ccc(C(C(=O)NCC2CCCO2)N(C(=O)c2snc(C(N)=O)c2N)c2ccc3c(c2)OCCO3)cc1 (centres undefined)	MLL AF4-AF9 inh 27 (no result: E-sel inducer)
O=C(C[C@@H]1CC[C@H](NS(=O)(=O)c2ccccc2)[C@@H](CO)O1)N1CCC(Cc2ccccc2)CC1	none
O=C(C1CCCN(S(=O)(=O)c2cccc3nonc23)C1)N1CCN(c2ccccc2)CC1 (centres undefined)	rRNA inh HTS -29 (no result: E-sel inducer)
COCCN1CCCC(CNCc2cn(C)nc2-c2ccc(Oc3ccccc3)cc2)C1 (centres undefined)	none (no result: SIRT5 block, E-sel inducer)
C[C@H]1CCCCO[C@H](CN(C)S(C)(=O)=O)[C@@H](C)CN([C@@H](C)CO)C(=O)c2cc(NS(=O)(=O)c3cn(C)cn3)ccc2O1	none
CCc1ccc(C2c3[nH]c4ccccc4c3CCN2C(=O)CNC(N)=O)cc1 (centres undefined)	none
O=C(N[C@H]1CC[C@H](CCn2cc(C3CCCC3)nn2)O[C@H]1CO)c1cccnc1	none (no result: SIRT5 block, S100A4 inh HTS, E-sel inducer, MLL AF4-AF9 inh, ERAP1 HTS inh)
Cc1nc(SCc2ccc(O)c([N+](=O)[O-])c2)n[nH]1	none
Cc1ccccc1/C=N/Nc1nc2ccccc2[nH]1	none (no result: SIRT5 block, E-sel inducer)
CC(C)NC(=O)N[C@H]1CC[C@H](CC(=O)NCCN2CCCC2)O[C@H]1CO	none
Cc1ccc(-c2nc(N3CCN(C)CC3)c3ccccc3n2)cc1	rRNA inh HTS -26.6
CCN(CC)CCNC(=O)c1[nH]c2ccc(OCc3ccccc3)cc2c1C	MLL AF4-AF9 inh 25 (no result: E-sel inducer)
CC1C(=O)Nc2ccccc2N1C(=O)c1ccc(O)cc1 (centres undefined)	none
CN(C)c1ccc(CN2CCC(C(=O)NC(c3ccc(F)cc3)c3ccc4ccccc4n3)CC2)cc1 (centres undefined)	MLL AF4-AF9 inh 42 (no result: SIRT5 block)
CO[C@H]1CN(C)C(=O)c2cc(NC(=O)CC(F)(F)F)ccc2OC[C@@H](C)N(C(=O)c2ccccc2F)C[C@H]1C	none (no result: SIRT5 block)
O=C(C[C@@H]1C=C[C@H](NC(=O)Nc2ccc(C(F)(F)F)cc2)[C@@H](CO)O1)NCCN1CCCC1	none
CO[C@@H]1CN(C)C(=O)c2ccc(NC(=O)Nc3ccc(F)cc3)cc2OC[C@@H](C)N(C(=O)c2ccc(F)cc2)C[C@H]1C	E-sel inducer 44
CC(C)NC(=O)N(C)C[C@H]1Oc2ncc(C#CC3CC3)cc2C(=O)N([C@@H](C)CO)C[C@@H]1C	none
C[C@H](CO)N1C[C@H](C)[C@H](CN(C)Cc2cncnc2)Oc2ncc(-c3ccc(F)cc3)cc2C1=O	none
C[C@H](CO)N1C[C@H](C)[C@@H](CN(C)Cc2ccc(C(F)(F)F)cc2)OCCCC[C@H](C)Oc2ccc(NS(=O)(=O)c3ccc(F)cc3)cc2C1=O	SIRT5 block 20
Cc1noc(C)c1S(=O)(=O)Nc1ccc2c(c1)C(=O)N([C@@H](C)CO)C[C@@H](C)[C@@H](CN(C)S(=O)(=O)c1cccs1)OCCCC[C@@H](C)O2	none (no result: SIRT5 block, S100A4 inh HTS, E-sel inducer, MLL AF4-AF9 inh, ERAP1 HTS inh)
O=C(NCC[C@H]1CC[C@H](NC(=O)C2CCCCC2)[C@H](CO)O1)Nc1ccc(Cl)cc1	none
CO[C@@H]1CN(C)C(=O)c2ccc(NC(=O)c3ccccc3)cc2OC[C@@H](C)N(CC2CC2)C[C@@H]1C	none
